Assay [1] can be described thus: inhibitors of TNFa-induced NFkB p65 translocation, primary screen, imaging, HUVEC, MLSMR starter and 10KST1 sets (AID 438;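 active = inhibition above 20% together with a positive visual image hit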;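 note: compound added about 3h40 before a 20 min TNFalpha stimulation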;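 for inhibition: signal is the nuclear over cytoplasmic p65 intensity ratio per well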). To be noted: HUVEC TNFa-induced p65 nuclear translocation; cell count: measured here: nuclei count (cytotoxicity indicator), at 2.08 µM; inhibition: at 2 µM, stronger effect = higher value, 0% TNFa-plus-vehicle, 100% no-TNFa wells.
The nature of assay [2]: inhibitors of mutant huntingtin aggregation, primary screen, imaging, exon1htt(103Q)mCFP cells, high-content imaging (AID 483).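 For nuclei count: percent of the per-plate median nuclei count of sample wells.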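 Note: compound exposure lasted 3 days before fixation.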 To be noted: exon1htt(103Q)mCFP cell line, aggregate imaging, at 2 µM; inhibition of aggregation: stronger effect = higher value; nuclei count: measured here: cell count, toxicity.
Assay [3] in a line: inhibitors of E-selectin induction by TNFa, primary screen, imaging, HUVEC, immunofluorescence, MLSMR starter and 10KST1 sets (AID 487;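 active = visually confirmed hit in the image check and inhibition above 20%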;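 for inhibition: signal is fraction of cell area covered by stained E-selectin grains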;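 for nuclei count: 100% = median nuclei count of all wells on the same plate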). The following applies: HUVEC TNFalpha-induced E-selectin immunofluorescence imaging, at 2 µM; inhibition: stronger effect = higher value; nuclei count: measured here: cell number, toxicity.
The target of assay [4] is Voltage-gated potassium channel subunit beta-2 (Rattus norvegicus) (UniProt P62483). Put plainly: KvBeta enzyme negative modulators, primary screen, biochemical, NADPH fluorescence (AID 622;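 active = fluorescence slope higher than the sample average by over 3 SD, cut at about -0.22 in these data, passing the limit was not always enough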;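 note: slope of raw intensity against log time taken from 70 to 1610 s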). To be noted: recombinant KvBeta, 4-cyanobenzaldehyde reduction, at 10 µM, stronger effect = higher value.
Assay [5] has the same target. In words: KvBeta positive modulators, primary screen, biochemical, NADPH fluorescence (AID 623;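 active = NADPH fluorescence slope more negative than the mean of all samples by about 3 SD, 99.7% confidence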;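 note: fluorescence intensity change per second fitted from 20 to 320 s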). The following applies: Recombinant KvBeta, NADPH fluorescence decrease slope, 10 min; at 10 µM; stronger effect = lower value.
The target in assay [6] is Muscarinic acetylcholine receptor M4 (Homo sapiens) (UniProt P08173). Put plainly: compounds altering M4/GIRK thallium flux, either direction, primary screen, M4 allosteric agonist project, cell-based, HEK293 M4/GIRK, BTC-AM (AID 625;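 active = fluorescence slope after compound addition differing from the mean of all tested samples at 99.7% confidence, mostly higher but some lower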;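 note: thallium influx through GIRK channels coupled to M4 in HEK293 cells with BTC-AM dye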). To be noted: at 10 µM, actives lie on both sides. Put shortly: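 Material: M4/GIRK1/GIRK2 stable HEK293 cell line. Medium: pH 7.3 thallium assay buffer. Dosing: single compound concentration, 10 µM final. Schedule: 1 h dye loading, 2 min kinetic read. Measured by: kinetic fluorescence with BTC-AM dye. Read-out: post-addition slope, 15–24 s, of baseline-normalized fluorescence. Benchmarks: carbachol and DMSO controls.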

Assay [7] is described as follows: inhibitors of Sendai virus-induced IRF3 signaling, primary screen, TLR/RLR signaling modifier project, cell-based, Sendai virus stimulus, luciferase, 10K MLSCN set (AID 602276;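 active = inhibition at or above 50% at 10 µM; inactive = inhibition below 50%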;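 note: firefly luciferase from ISG56 promoter only with Renilla not read in this screen; 0% = Sendai virus plus DMSO and 100% = medium plus DMSO without virus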). The following applies: HEK293 RL24 IRF3 luciferase reporter, at 10 µM, stronger effect = higher value. In general terms: Reporter assays use an easily measured gene product as a stand-in for the process of interest.

Assay [8] can be described thus: inhibitors of poly I:C-induced TLR3 signaling, primary screen, cell-based, poly I:C stimulus, luciferase, 10K MLSCN set (AID 602277;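 active = inhibition of the reporter signal at or above 50%; inactive = inhibition below 50%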). To be noted: HEK293-TLR3 RL24 IRF3 luciferase reporter, at 10 µM, stronger effect = higher value.

The term inhibition denotes the drop in the measured response relative to a control, in per cent.

The source made the active and inactive calls.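 Rule for the calls, unless noted: active = visual image review flags a hit and inhibition of aggregation exceeds 20%; inconclusive = visual hit but inhibition at or below 20%; inactive = no hit on visual image review.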

Chain of Muscarinic acetylcholine receptor M4 (Homo sapiens) (P08173 whole entry, looked up): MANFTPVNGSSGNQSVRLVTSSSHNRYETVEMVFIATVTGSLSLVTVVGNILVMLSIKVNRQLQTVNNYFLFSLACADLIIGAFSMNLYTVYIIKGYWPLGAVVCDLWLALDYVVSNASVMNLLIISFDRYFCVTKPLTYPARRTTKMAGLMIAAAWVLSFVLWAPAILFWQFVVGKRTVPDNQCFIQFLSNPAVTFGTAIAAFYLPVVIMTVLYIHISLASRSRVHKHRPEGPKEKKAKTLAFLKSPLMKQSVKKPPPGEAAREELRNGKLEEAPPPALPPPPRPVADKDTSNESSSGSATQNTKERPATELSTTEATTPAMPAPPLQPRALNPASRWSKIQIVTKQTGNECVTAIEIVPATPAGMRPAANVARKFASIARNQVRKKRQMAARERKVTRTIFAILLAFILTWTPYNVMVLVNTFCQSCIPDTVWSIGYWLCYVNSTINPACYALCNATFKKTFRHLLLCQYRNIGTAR
Chain of Voltage-gated potassium channel subunit beta-2 (Rattus norvegicus) (P62483 whole entry, looked up): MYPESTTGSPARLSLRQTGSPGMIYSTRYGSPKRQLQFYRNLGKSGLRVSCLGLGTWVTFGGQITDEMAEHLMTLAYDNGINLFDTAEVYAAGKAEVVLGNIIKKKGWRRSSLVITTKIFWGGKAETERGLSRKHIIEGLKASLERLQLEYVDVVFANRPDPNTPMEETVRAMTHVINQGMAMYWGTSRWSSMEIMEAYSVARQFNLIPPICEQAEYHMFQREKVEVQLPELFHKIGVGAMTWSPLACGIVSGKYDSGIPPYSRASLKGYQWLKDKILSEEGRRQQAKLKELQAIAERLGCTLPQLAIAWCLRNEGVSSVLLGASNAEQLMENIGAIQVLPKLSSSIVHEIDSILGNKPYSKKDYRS

Regarding `Cc1ccc(NC(=O)c2ccc(NS(=O)(=O)c3c(C)noc3C)cc2)cc1C`, the cell count in assay [1] turned out to be 319. For the same compound, the inhibition in assay [1] is -15.8% (inactive); in assay [3] it was -49.9% (inactive); in assay [7], 6.15% (inactive); in assay [8], 9.64% (inactive). The inhibition of aggregation in assay [2] was -9.9% (inactive). Moreover, the nuclei count turned out to be 94.1% in assay [2] and 110% in assay [3]. In addition, the fluorescence slope in assay [4] is -0.48 (inactive); in assay [6], 0.00475 (inactive). Besides, the NADPH fluorescence slope in assay [5] is -0.000226 (inactive).

With `COc1ccc(CN(C(=O)CNC(=O)c2ccco2)C(C(=O)NC2CCCC2)c2ccco2)cc1` (centres undefined), in assay [1], the cell count turned out to be 510. In addition, the inhibition was 7.2% (inactive) in assay [1], -62.9% (inactive) in assay [3], -14.2% (inactive) in assay [7] and -26.3% (inactive) in assay [8]. Also, the inhibition of aggregation in assay [2] is 3.1% (inactive). For the same compound, the nuclei count came out at 105% in assay [2] and 123% in assay [3]. For the same compound, the figures for the fluorescence slope in assay [4] and in assay [6] were -0.592 (inactive) and 0.00679 (inactive), respectively. The NADPH fluorescence slope in assay [5] is -1.6e-05 (inactive).

Turning to `O=C(NCCN1CCOCC1)c1ccc2c(c1)N(Cc1ccccc1)C(=O)CS2`, in assay [1], the cell count was 773. The inhibition was -9.5% (inactive) in assay [1], 20.7% (inactive) in assay [3], -1.65% (inactive) in assay [7] and 8.57% (inactive) in assay [8]. The inhibition of aggregation in assay [2] was -8.5% (inactive). Further, the nuclei count stood at 102% in assay [2] and 105% in assay [3]. The fluorescence slope is -0.564 (inactive) in assay [4] and 0.00419 (inactive) in assay [6]. Besides, in assay [5], the NADPH fluorescence slope is 2e-05 (inactive).

In the case of `COc1cc(C2Nc3cccc4cccc(c34)N2)cc(OC)c1O`, the cell count in assay [1] is 372. The inhibition is -0.6% (inactive) in assay [1], -27.6% (inactive) in assay [3], 3.04% (inactive) in assay [7] and 5% (inactive) in assay [8]. The inhibition of aggregation in assay [2] is 29.3% (inactive). For the same compound, the nuclei count in assay [2] was 91.5%; in assay [3] it was 108%. Besides, the values for the fluorescence slope in assay [4] and in assay [6] were -0.464 (inactive) and 0.00443 (inactive), respectively. Moreover, in assay [5], the NADPH fluorescence slope is 1.6e-05 (inactive).

As for `Clc1ccc(SCCn2ccnc2)cc1`, the cell count in assay [1] was 481. For the same compound, the inhibition in assay [1] was 10.1% (inactive); in assay [3] it was -245% (inactive); in assay [7], 2.29% (inactive); in assay [8], 5.02% (inactive). In addition, the inhibition of aggregation in assay [2] was -7.9% (inactive). In addition, the nuclei count in assay [2] is 104%; in assay [3] it was 137%. In addition, the fluorescence slope in assay [4] was -0.325 (inactive); in assay [6], 0.00636 (inactive). Besides, in assay [5], the NADPH fluorescence slope is -2.6e-05 (inactive).

As for `COC(=O)c1ccccc1NC(=O)CSc1nnnn1C1CCCCC1`, the cell count in assay [1] came out at 309. Also, the inhibition in assay [1] was -3.7% (inactive); in assay [3], -39.4% (inactive); in assay [7], 3.68% (inactive); in assay [8] it was 20.1% (inactive). Besides, the inhibition of aggregation in assay [2] was -19.4% (inactive). Besides, the nuclei count stood at 108% in assay [2] and 81.2% in assay [3]. Further, the figures for the fluorescence slope in assay [4] and in assay [6] were -0.545 (inactive) and 0.00503 (inactive), respectively. Moreover, the NADPH fluorescence slope in assay [5] was -3.8e-05 (inactive).

`O=c1oc2ccccc2c(N2CCCCC2)c1CN1CCCCC1`: the cell count in assay [1] was 731. The inhibition is -5.4% (inactive) in assay [1], 25.6% (inactive) in assay [3], -13.6% (inactive) in assay [7] and -1.22% (inactive) in assay [8]. Besides, the inhibition of aggregation in assay [2] was -7.2% (inactive). Further, the nuclei count in assay [2] was determined as 108%; in assay [3], 104%. In addition, the fluorescence slope in assay [4] is -0.549 (inactive); in assay [6] it was 0.00538 (inactive). The NADPH fluorescence slope in assay [5] was -6.2e-05 (inactive).

Turning to `Cc1csc(SCC(=O)NC(=O)NCc2ccccc2)n1`, the cell count in assay [1] is 624. For the same compound, the inhibition in assay [1] is -17.1% (inactive); in assay [3] it was -30.3% (inactive); in assay [7] it was 15.1% (inactive); in assay [8], 20% (inactive). In addition, the inhibition of aggregation in assay [2] was -16.6% (inactive). Moreover, the nuclei count in assay [2] worked out at 114%; in assay [3], 123%. For the same compound, the fluorescence slope in assay [4] was -0.407 (inactive); in assay [6], 0.0067 (inactive). Also, in assay [5], the NADPH fluorescence slope is 9.9e-05 (inactive).

On to `NC(=O)c1nsnc1-c1ccccc1O`, for which, in assay [1], the cell count was 504. The inhibition is -9.3% (inactive) in assay [1], 20.3% (inactive) in assay [3], -10.2% (inactive) in assay [7] and -7.73% (inactive) in assay [8]. In assay [2], the inhibition of aggregation was -3.4% (inactive). The figures for the nuclei count in assay [2] and in assay [3] were 107% and 100%, respectively. Besides, the values for the fluorescence slope in assay [4] and in assay [6] were -0.531 (inactive) and 0.00622 (inactive), respectively. Further, the NADPH fluorescence slope in assay [5] is 0.0001 (inactive).

Consider `Cc1noc(C)c1C(=O)OCC(=O)Nc1ccccc1C(=O)NC(C)c1ccccc1` (centres undefined), for which the cell count in assay [1] was determined as 503. Also, the inhibition is 4.7% (inactive) in assay [1], -72.6% (inactive) in assay [3], 9.57% (inactive) in assay [7] and 7.74% (inactive) in assay [8]. The inhibition of aggregation in assay [2] was -4% (inactive). Moreover, the nuclei count in assay [2] was determined as 94.3%; in assay [3] it was 106%. In addition, the figures for the fluorescence slope in assay [4] and in assay [6] were -0.414 (inactive) and 0.00545 (inactive), respectively. The NADPH fluorescence slope in assay [5] is -0.000106 (inactive).

Regarding `CCc1nnc(NC(=O)CSc2nnc(Cc3ccccc3)n2-c2ccc(OC)cc2)s1`, the cell count in assay [1] worked out at 680. The inhibition in assay [1] was -13.4% (inactive); in assay [3] it was 52.3% (inactive); in assay [7], 10.9% (inactive); in assay [8] it was 12% (inactive). The inhibition of aggregation in assay [2] was 0.3% (inactive). Moreover, the values for the nuclei count in assay [2] and in assay [3] were 102% and 105%, respectively. The fluorescence slope in assay [4] was -0.45 (inactive); in assay [6], 0.00454 (inactive). Further, the NADPH fluorescence slope in assay [5] is -5.9e-05 (inactive).

Take `C=CCc1cc(C(=O)N2CCCCC2)ccc1O`: in assay [1], the cell count came out at 442. Further, the inhibition is 3.4% (inactive) in assay [1], -96.3% (inactive) in assay [3], 5.94% (inactive) in assay [7] and -14% (inactive) in assay [8]. Besides, in assay [2], the inhibition of aggregation was 6.3% (inactive). For the same compound, the results for the nuclei count in assay [2] and in assay [3] were 99.5% and 118%, respectively. Also, the fluorescence slope in assay [4] was -0.523 (inactive); in assay [6] it was 0.00415 (inactive). The NADPH fluorescence slope in assay [5] was -0.000166 (inactive).

`Cn1c2c(c(=O)[nH]c1=O)C(NC(=O)c1ccco1)(C(F)(F)F)C(=O)N2` (centres undefined): the cell count in assay [1] was determined as 618. Further, the inhibition in assay [1] was 8.2% (inactive); in assay [3] it was -95% (inactive); in assay [7], -2.84% (inactive); in assay [8] it was 6.27% (inactive). In assay [2], the inhibition of aggregation was -9.2% (inactive). For the same compound, the nuclei count in assay [2] amounted to 108%; in assay [3] it was 135%. Further, the fluorescence slope in assay [4] was -0.542 (inactive); in assay [6], 0.00391 (inactive). For the same compound, the NADPH fluorescence slope in assay [5] is -6.4e-05 (inactive).

Consider `CCCc1nn(CCc2ccccn2)c(N)c1CC`, for which the cell count in assay [1] was 613. Moreover, the inhibition in assay [1] is -9.1% (inactive); in assay [3], -43.2% (inactive); in assay [7], 14.8% (inactive); in assay [8], 21.5% (inactive). Further, the inhibition of aggregation in assay [2] was 7.2% (inactive). Also, the results for the nuclei count in assay [2] and in assay [3] were 105% and 140%, respectively. Also, the fluorescence slope in assay [4] is -0.372 (inactive); in assay [6], 0.00633 (inactive). Also, the NADPH fluorescence slope in assay [5] is 5.8e-05 (inactive).

Values taken from PubChem BioAssay.
